# Experiments:
# [1] = Inhibition of HIV1 reverse transcriptase 41L/69S-SG/210W/215Y mutant in presence of 5 mM ATP by heteropolymeric DNA polymerase assay; set-up: species or system Human immunodeficiency virus 1
# How it was run: (§1)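 Heteropolymeric DNA polymerase assay with ATP added at 5 mM. Purified HIV-1 RT at 30–100 pM acts on a plate-bound DNA primer with a 5′-A12-(GTCA)5-3′ template. dATP, dGTP, dCTP and BrdUTP at 1.0 μM each. Incubation 180 min at 33°C. BrdUMP incorporation read via anti-BrdU-AP at 405 nm after NaOH dehybridization. IC50 from seven inhibitor concentrations, at least two experiments in duplicate.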
# [2] = Inhibition of HIV1 LAI reverse transcriptase 65R mutant in presence of 5 mM ATP by heteropolymeric DNA polymerase assay; set-up: species or system Human immunodeficiency virus 1; how it was run: as §1
# [3] = Inhibition of HIV1 reverse transcriptase 75I/77L/116Y/151M mutant in presence of 5 mM ATP by heteropolymeric DNA polymerase assay; set-up: species or system Human immunodeficiency virus 1; how it was run: as §1
# [4] = Inhibition of HIV1 reverse transcriptase 184V mutant in presence of 5 mM ATP by heteropolymeric DNA polymerase assay; set-up: species or system Human immunodeficiency virus 1; how it was run: as §1
# [5] = Inhibition of HIV1 reverse transcriptase 41L/67N/70R/184V/210W/215Y mutant in presence of 5 mM ATP by heteropolymeric DNA polymerase assay; set-up: species or system Human immunodeficiency virus 1; how it was run: as §1
# [6] = Inhibition of HIV1 reverse transcriptase 75I/77L/116Y/151M/184V mutant by heteropolymeric DNA polymerase assay; set-up: species or system Human immunodeficiency virus 1
# How it was run: (§2)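 Purified p66/p51 HIV-1 RT, or p66 homodimer for 65R, at 30–100 pM (about 1.5–4.5 mU/well). Plate-bound 18-mer DNA primer on a 50-base 5′-A12-(GTCA)5-3′ DNA template. dATP, dGTP, dCTP and BrdUTP at 1.0 μM each, no ATP. Buffer: HEPES 50 mM pH 7.3, 10 mM MgCl2. Incubation 180 min at 33°C, NaOH dehybridization, anti-BrdU-AP tracer, A405. IC50 from seven inhibitor concentrations, at least two experiments in duplicate.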
# [7] = Inhibition of HIV1 reverse transcriptase 41L/67N/70R/210W/215Y mutant in presence of 20 uM dNTP by heteropolymeric DNA polymerase assay; set-up: species or system Human immunodeficiency virus 1
# How it was run: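 DNA polymerase assay with 5 mM ATP and purified HIV-1 RT (HXB2 background) on a plate-bound primer with a 5′-A12-(GTCA)5-3′ template. Each dNTP (dATP, dGTP, dCTP, BrdUTP) is set at either 1 μM or 20 μM. Incubation 180 min at 33°C, anti-BrdU-AP readout at 405 nm. IC50 from at least two experiments in duplicate. Fold change is relative to wild-type RT at the same dNTP level.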
# [8] = Inhibition of HIV1 pNL4-3 reverse transcriptase 115F mutant in presence of 5 mM ATP by heteropolymeric DNA polymerase assay; set-up: species or system Human immunodeficiency virus 1; how it was run: as §1
# [9] = Inhibition of HIV1 reverse transcriptase 41L/69S-SG/210W/215Y mutant by heteropolymeric DNA polymerase assay; set-up: species or system Human immunodeficiency virus 1; how it was run: as §2
# [10] = Inhibition of HIV1 pNL4-3 reverse transcriptase 115F mutant by heteropolymeric DNA polymerase assay; set-up: species or system Human immunodeficiency virus 1; how it was run: as §2
# [11] = Inhibition of HIV1 reverse transcriptase wild type HXB2(a) in presence of 5 mM ATP by heteropolymeric DNA polymerase assay; set-up: species or system Human immunodeficiency virus 1
# How it was run: (§3)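 Heteropolymeric DNA assay with 5 mM ATP added: immobilized 18-mer primer, 5′-A12-(GTCA)5 50-mer template, dATP/dGTP/dCTP/BrdUTP at 1.0 μM each, HEPES 50 mM pH 7.3, MgCl2 10 mM. RT 30–100 pM, incubated at 33°C for 180 min. NaOH strand separation, then anti-BrdU-AP detection at 405 nm. IC50 fitted from seven inhibitor concentrations; two to four runs in duplicate.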
# [12] = target: T1, Human immunodeficiency virus type 1 reverse transcriptase (Human immunodeficiency virus 1, UniProt Q72547); test: Inhibition of HIV1 pNL4-3 reverse transcriptase wild type pNL4-3 by heteropolymeric DNA polymerase assay
# How it was run: (§4)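 Heteropolymeric assay without ATP: plate-bound 18-mer DNA primer (~110 nM) with 50-mer 5′-A12-(GTCA)5 template (190 nM). dATP, dGTP, dCTP and BrdUTP at 1.0 μM each, in HEPES 50 mM pH 7.3, MgCl2 10 mM. RT 30–100 pM, 33°C for 180 min, then NaOH dehybridization and anti-BrdU-AP tracer read at 405 nm. IC50 from seven triphosphate concentrations; two to four runs in duplicate.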
# [13] = Inhibition of HIV1 reverse transcriptase wild type HXB2(b) in presence of 5 mM ATP by heteropolymeric DNA polymerase assay; set-up: species or system Human immunodeficiency virus 1; how it was run: as §3
# [14] = Inhibition of HIV1 reverse transcriptase wild type HXB2(a) in presence of 5'-A12-(GTCA)5-3' by heteropolymeric DNA polymerase assay; set-up: species or system Human immunodeficiency virus 1
# How it was run: (§5)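 Heteropolymeric DNA assay containing 5 mM ATP on the 5′-A12-(GTCA)5 template, with each dNTP (BrdUTP in place of TTP) at 1 μM or, in the modified version, 20 μM. HEPES 50 mM pH 7.3, MgCl2 10 mM, 33°C for 180 min, then NaOH step and anti-BrdU-AP readout at 405 nm. Mean IC50 from at least two runs in duplicate.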
# [15] = Inhibition of HIV1 reverse transcriptase 184V mutant by heteropolymeric DNA polymerase assay; set-up: species or system Human immunodeficiency virus 1; how it was run: as §2
# [16] = Inhibition of HIV1 HXB2 reverse transcriptase 41L/67N/70R/215Y/219Q mutant in presence of 5 mM ATP by heteropolymeric DNA polymerase assay
# [17] = Inhibition of HIV1 reverse transcriptase 75I/77L/116Y/151M/184V mutant in presence of 5 mM ATP by heteropolymeric DNA polymerase assay; set-up: species or system Human immunodeficiency virus 1; how it was run: as §1
# [18] = Inhibition of HIV1 reverse transcriptase 41L/69S-SG/210W/215Y mutant in presence of 5'-A12-(GTCA)5-3' by heteropolymeric DNA polymerase assay
# [19] = target: T1, Human immunodeficiency virus type 1 reverse transcriptase; test: Inhibition of HIV1 LAI reverse transcriptase wild type LAI by heteropolymeric DNA polymerase assay; how it was run: as §4
# [20] = Inhibition of HIV1 reverse transcriptase wild type HXB2(a) in presence of 1 uM dNTP by heteropolymeric DNA polymerase assay; set-up: species or system Human immunodeficiency virus 1; how it was run: as §5
# [21] = target: T1, Human immunodeficiency virus type 1 reverse transcriptase; test: Inhibition of HIV1 pNL4-3 reverse transcriptase wild type pNL4-3 in presence of 5 mM ATP by heteropolymeric DNA polymerase assay; how it was run: as §3
# [22] = target: T1, Human immunodeficiency virus type 1 reverse transcriptase; test: Inhibition of HIV1 LAI reverse transcriptase wild type in presence of 5 mM ATP by heteropolymeric DNA polymerase assay; how it was run: as §3
# [23] = Inhibition of HIV1 reverse transcriptase 75I/77L/116Y/151M mutant by heteropolymeric DNA polymerase assay; set-up: species or system Human immunodeficiency virus 1; how it was run: as §2
SMILES,IC50 [1] [µM],IC50 [2] [nM],IC50 [3] [µM],IC50 [4] [nM],IC50 [5] [nM],IC50 [6] [µM],IC50 [7] [µM],IC50 [8] [nM],IC50 [9] [nM],IC50 [10] [nM],IC50 [11] [nM],IC50 [12] [nM],IC50 [13] [nM],IC50 [14] [nM],IC50 [15] [nM],IC50 [16] [nM],IC50 [17] [µM],IC50 [18] [µM],IC50 [19] [nM],IC50 [20] [nM],also measured
Cc1cn([C@H]2C[C@H](N=[N+]=[N-])[C@@H](COP(=O)(O)OP(=O)(O)OP(=O)(O)O)O2)c(=O)[nH]c1=O [ZIDOVUDINE TRIPHOSPHATE],4.4,610,9,520,900,10.6,16,550,160,130,460,130,480,460,250,2500,22,4.4,80,460,IC50 [21]: 420 nM; IC50 [22]: 300 nM; IC50 [23]: 5.1 µM
C[C@H](Cn1cnc2c(N)ncnc21)OCP(=O)(O)OP(=O)(O)OP(=O)(O)O,24,21000,11,2300,5900,2.9,49,3700,3700,1100,3300,1200,3200,3300,2200,10500,4.6,24,550,3300,IC50 [21]: 4000 nM; IC50 [22]: 1300 nM; IC50 [23]: 8 µM
Cc1cn([C@H]2CO[C@@H](COP(=O)(O)OP(=O)(O)OP(=O)(O)O)O2)c(=O)[nH]c1=O,1.6,750,6.1,500,700,7.1,2.4,200,110,80,380,100,380,380,180,840,15,1.6,110,380,IC50 [21]: 300 nM; IC50 [22]: 190 nM; IC50 [23]: 2.1 µM

# — ChEMBL document CHEMBL1143844, “Biochemical studies on the mechanism of human immunodeficiency virus type 1 reverse transcriptase resistance to 1-(beta-D-dioxolane)thymine triphosphate” (Antimicrob Agents Chemother, 2007)
